Assay results from publication PMC8719016 (iScience, 2021).
Peptide text beside a SMILES is read from it.

Legend:
[1] = system: E. coli KS272, HM130 and HM130 with trypsin protease; assay: MBC with and without protease activity; type: cell-based, Escherichia coli; conditions: KS272, HM130, HM130 with 160 ng/mL trypsin protease, MH media
Procedure, shortened: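 E. coli KS272 (parent) and HM130 (cell envelope proteases deleted) are grown overnight at 37°C. Trypsin, where used, is added to the diluted cells at twice the final concentration. Test compound is taken from 256 µg/mL through 2-fold serial dilutions in triplicate, 5 × 10^5 cells/mL final, for 18–24 h at 37°C.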

A. baumannii AB5075 = assay: Isolation of resistant mutants by subinhibitory serial passage; type: cell-based, Acinetobacter baumannii; conditions: subinhibitory serial passage in liquid media over two weeks
[2] = system: A. baumannii AB5075 knockout or overexpression strains; assay: MIC against knockout or overexpression strains of upregulated genes; type: cell-based, Acinetobacter baumannii; conditions: all the upregulated genes tested (Table S1: fold change MIC 1 for each)
Procedure, shortened: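 Genes for overexpression are cloned via EcoRI/SalI into pMMBEH67 TetR, electroporated into AB5075 and selected on LB with 10 µg/mL tetracycline. […] The MIC is the lowest concentration with no visible growth, by eye, median of triplicates.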

human red blood cells [3] = assay: Hemolysis; type: cell-based; conditions: 2-fold serial dilutions, compared with 1% Triton X-100 (100%); n = 3
[4] = MBC of β-AMPs with and without 40% human serum; type: cell-based; conditions: MH vs MH with 40% human serum; strain not given
Procedure, shortened: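 Broth microdilution is run in MH with or without human serum, which is added to the cell suspension at twice the final level. Test compound is taken from 256 µg/mL through 2-fold serial dilutions in triplicate, with 5 × 10^5 cells/mL final, for 18–24 h at 37°C. 5 µL per well is plated on LB agar for 18 h at 37°C. MBC is the lowest concentration with zero growth, median of triplicates.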

human red blood cells [5] = conditions: ref Edwards et al., 2016; cited from earlier work
Solubility in water = type: physicochemical; conditions: lyophilized peptides resuspended in water at 10 mg/mL

CC[C@H](C)[C@H](NC(=O)[C@H](CCCCN)NC(=O)[C@@H](NC(=O)[C@H](CC(N)=O)NC(=O)[C@H](C)NC(=O)[C@H](CCCNC(=N)N)NC(=O)[C@H](CCCNC(=N)N)NC(=O)[C@H](CC(N)=O)NC(=O)[C@H](CCCNC(=N)N)NC(=O)[C@H](CCCNC(=N)N)NC(=O)[C@H](C)NC(=O)[C@@H](NC(=O)[C@H](CO)NC(=O)[C@@H](NC(=O)[C@@H](NC(=O)[C@H](CS)NC(=O)[C@H](CCCCN)NC(=O)[C@@H](N)CCCNC(=N)N)C(C)C)[C@@H](C)CC)C(C)C)[C@@H](C)CC)C(=O)N[C@@H](CC(C)C)C(=O)N[C@@H](CS)C(=O)N[C@@H](CC(N)=O)C(N)=O [Symbah-1] (H-RKCVISVARRNRRANIKILCN-NH2; N-terminus assumed)
Change of MBC under each of the conditions tested [1]: ≤ 2 fold
Isolation of resistant mutants (A. baumannii AB5075): no isolates with improved resistance
Effect of gene knockout or overexpression on MIC [2]: no clear effect on MIC
Percent hemolysis of serial dilutions (human red blood cells [3]): very low hemolysis relative to protegrin-1 and tachyplesin-1
Loss of activity (MBC) when 40% human serum was added [4]: 8 fold

GSKKPVPIIYCNRRTGKCQRM (disulfide) [Thanatin]
Hemolysis previously reported (human red blood cells [5]): very low hemolysis

RGGRLCYCRRRFCVCVGR--- (bicyclic or more) [protegrin-1, reference compound]
Loss of activity (MBC) when 40% human serum was added [4]: no change

RKCVILCAR-NRRA-CVILCR [SBH-19]
Solubility in water (Solubility in water): insoluble in water
